# Source: ChEMBL document CHEMBL1145840, “Identification of (3R)-7-hydroxy-N-((1S)-1-[[(3R,4R)-4-(3-hydroxyphenyl)- 3,4-dimethyl-1-piperidinyl]methyl]-2-methylpropyl)-1,2,3,4-tetrahydro- 3-isoquinolinecarboxamide as a novel potent and selective opioid kappa receptor antagonist” (J Med Chem, 2003)
# Values joined by “and” are separate entries in the source; they are usually repeats but may differ in a detail not shown here. Equal entries are not always repeated.
# What was measured:
# [1] = target: T1, Kappa-type opioid receptor (Homo sapiens, UniProt P41145); assay: Antagonistic activity against human cloned kOpioid receptor kappa 1 using U69,593 in [35S]GTP-gamma-S, assay; assay type: functional; settings: read-out: pA2 (converted)
# T1 sequence (P41145 whole entry): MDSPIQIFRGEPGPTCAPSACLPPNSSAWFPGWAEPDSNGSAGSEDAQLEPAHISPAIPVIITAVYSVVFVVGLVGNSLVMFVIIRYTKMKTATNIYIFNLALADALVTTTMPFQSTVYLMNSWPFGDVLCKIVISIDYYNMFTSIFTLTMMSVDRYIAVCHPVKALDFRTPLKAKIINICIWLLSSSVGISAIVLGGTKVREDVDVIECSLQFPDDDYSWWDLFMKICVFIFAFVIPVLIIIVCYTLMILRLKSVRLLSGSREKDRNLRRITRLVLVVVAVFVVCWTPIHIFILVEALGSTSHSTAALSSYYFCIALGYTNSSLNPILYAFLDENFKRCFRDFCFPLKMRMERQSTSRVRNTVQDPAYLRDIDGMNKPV
# In short: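 Membranes from CHO cells transfected with cloned human κ opioid receptor. Antagonism is measured as inhibition of U69,593-stimulated [35S]GTPγS binding and expressed as a Ke value.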
# [2] = target: T2, Delta-type opioid receptor (Homo sapiens, UniProt P41143); assay: (§1) Antagonistic activity against human cloned Opioid receptor delta 1 using DPDPE in [35S]GTP-gamma-S, assay; assay type: functional; settings: read-out: pA2 (converted)
# T2 sequence (P41143 whole entry): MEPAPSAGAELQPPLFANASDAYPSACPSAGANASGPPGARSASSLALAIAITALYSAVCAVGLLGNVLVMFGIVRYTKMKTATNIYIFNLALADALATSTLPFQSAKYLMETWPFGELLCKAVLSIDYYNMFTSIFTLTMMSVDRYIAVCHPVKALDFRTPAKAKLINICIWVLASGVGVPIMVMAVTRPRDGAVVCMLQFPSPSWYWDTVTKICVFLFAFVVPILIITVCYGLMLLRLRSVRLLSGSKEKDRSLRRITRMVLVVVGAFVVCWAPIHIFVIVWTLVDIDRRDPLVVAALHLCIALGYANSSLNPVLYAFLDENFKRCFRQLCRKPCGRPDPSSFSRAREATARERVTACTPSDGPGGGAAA
# [3] = target: Delta-type opioid receptor (Rattus norvegicus, UniProt P33533); assay: Inhibition of [3H]-DADLE binding to Opioid receptor delta 1 of rat brain tissue
# Sequence of Delta-type opioid receptor (Rattus norvegicus, UniProt P33533) (P33533 whole entry): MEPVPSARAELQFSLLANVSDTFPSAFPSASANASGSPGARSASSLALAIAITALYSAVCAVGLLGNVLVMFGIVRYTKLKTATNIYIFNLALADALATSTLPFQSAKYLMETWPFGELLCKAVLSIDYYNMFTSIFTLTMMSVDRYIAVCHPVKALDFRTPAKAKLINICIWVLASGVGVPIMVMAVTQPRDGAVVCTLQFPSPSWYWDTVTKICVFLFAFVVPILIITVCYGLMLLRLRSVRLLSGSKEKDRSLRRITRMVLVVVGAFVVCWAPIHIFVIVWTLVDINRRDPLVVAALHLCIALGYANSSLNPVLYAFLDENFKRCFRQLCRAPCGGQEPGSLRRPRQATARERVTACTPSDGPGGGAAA
# In short: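 Rat brain membranes prepared daily, labelled with 2 nM [3H]DADLE. Incubation 2 h at 25 °C in 50 mM Tris-HCl pH 7.4 with 100 mM choline chloride, 3 mM MnCl2, 100 nM DAMGO to block mu sites, and protease inhibitors. Nonspecific binding was taken with 20 µM levallorphan. Radioligand was displaced by 8-10 drug concentrations. Ki came from IC50 via Cheng–Prusoff, from two pooled experiments.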
# Mu-type opioid receptor [4] = target: Mu-type opioid receptor (Rattus norvegicus, UniProt P33535); assay: Inhibition of [3H]DAMGO binding to Opioid receptor mu 1 of rat brain tissue
# Sequence of Mu-type opioid receptor (Rattus norvegicus, UniProt P33535) (P33535 whole entry): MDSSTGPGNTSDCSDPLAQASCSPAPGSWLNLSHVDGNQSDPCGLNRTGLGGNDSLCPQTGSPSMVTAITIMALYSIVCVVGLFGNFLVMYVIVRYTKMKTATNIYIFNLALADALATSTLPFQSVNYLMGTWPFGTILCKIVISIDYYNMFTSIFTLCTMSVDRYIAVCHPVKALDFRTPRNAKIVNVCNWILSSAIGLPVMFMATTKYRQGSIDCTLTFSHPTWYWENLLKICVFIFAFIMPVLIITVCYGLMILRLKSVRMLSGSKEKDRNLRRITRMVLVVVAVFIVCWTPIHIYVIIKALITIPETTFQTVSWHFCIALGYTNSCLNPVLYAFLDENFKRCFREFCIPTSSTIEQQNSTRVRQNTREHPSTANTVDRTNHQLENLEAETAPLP
# In short: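 Rat brain membranes prepared daily, labelled with [3H]DAMGO. Incubation 2 h at 25 °C in 50 mM Tris-HCl pH 7.4 with protease inhibitor cocktail. Nonspecific binding was taken with 20 µM levallorphan. Radioligand was displaced by 8-10 drug concentrations. IC50 was converted to Ki by IC50/(1+[L]/Kd), from two pooled experiments.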
# [5] = target: Kappa-type opioid receptor (Cavia porcellus, UniProt P41144); assay: Inhibition of [3H]U-69593 binding to Opioid receptor kappa 1 of guinea pig brain
# Sequence of Kappa-type opioid receptor (Cavia porcellus, UniProt P41144) (P41144 whole entry): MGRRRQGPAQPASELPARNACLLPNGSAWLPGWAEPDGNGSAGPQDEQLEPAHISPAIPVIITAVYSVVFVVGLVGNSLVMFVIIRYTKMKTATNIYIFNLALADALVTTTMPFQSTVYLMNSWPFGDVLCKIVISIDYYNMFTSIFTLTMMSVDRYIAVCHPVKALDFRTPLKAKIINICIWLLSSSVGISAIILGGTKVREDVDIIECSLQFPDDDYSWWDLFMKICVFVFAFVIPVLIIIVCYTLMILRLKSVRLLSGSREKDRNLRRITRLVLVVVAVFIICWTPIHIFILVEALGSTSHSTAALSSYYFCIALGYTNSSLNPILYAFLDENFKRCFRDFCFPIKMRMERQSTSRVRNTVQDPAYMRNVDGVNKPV
# In short: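 Guinea pig brain membranes prepared daily, labelled with 2 nM [3H]U69,593. Incubation 2 h at 25 °C in 50 mM Tris-HCl pH 7.4 with 1 µg/mL captopril and protease inhibitors. Nonspecific binding was taken with 1 µM U69,593. Radioligand was displaced by 8-10 drug concentrations. Ki came from IC50 via IC50/(1+[L]/Kd), from two pooled experiments.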
# Mu-type opioid receptor [6] = target: T3, Mu-type opioid receptor (Homo sapiens, UniProt P35372); assay: Antagonistic activity against human cloned Opioid receptor mu 1 using DPDPE in [35S]GTP-gamma-S, assay; assay type: functional; settings: read-out: pA2 (converted)
# T3 sequence (P35372 whole entry): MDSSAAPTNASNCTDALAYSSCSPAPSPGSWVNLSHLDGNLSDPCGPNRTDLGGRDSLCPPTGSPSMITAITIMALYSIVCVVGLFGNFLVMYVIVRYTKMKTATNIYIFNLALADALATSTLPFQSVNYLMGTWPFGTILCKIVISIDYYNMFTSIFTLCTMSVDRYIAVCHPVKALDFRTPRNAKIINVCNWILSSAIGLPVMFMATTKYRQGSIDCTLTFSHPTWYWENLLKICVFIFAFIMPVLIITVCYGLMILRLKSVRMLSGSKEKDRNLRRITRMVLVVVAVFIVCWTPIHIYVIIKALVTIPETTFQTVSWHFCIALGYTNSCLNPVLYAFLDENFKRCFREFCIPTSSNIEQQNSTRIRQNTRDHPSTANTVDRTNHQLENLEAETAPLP
# [7] = target: Opioid receptors; delta & kappa (Homo sapiens) (UniProt P41145+P41143); assay: Selectivity ratio of delta and kappa opioid receptor; assay type: protein assay
# Sequence of Opioid receptors; delta & kappa (Homo sapiens) (P41143 whole entry, looked up): as the sequence (P41143 whole entry) above
# Sequence of Opioid receptors; delta & kappa (Homo sapiens) (P41145 whole entry, looked up): as the sequence (P41145 whole entry) above
# [8] = target: Opioid receptors; mu & kappa (Homo sapiens) (UniProt P41145+P35372); assay: Selectivity ratio of mu and kappa opioid receptor; assay type: protein assay
# Sequence of Opioid receptors; mu & kappa (Homo sapiens) (P35372 whole entry, looked up): as the sequence (P35372 whole entry) above
# Sequence of Opioid receptors; mu & kappa (Homo sapiens) (P41145 whole entry, looked up): as the sequence (P41145 whole entry) above
# [9] = target: Kappa-type opioid receptor (Cavia porcellus) (UniProt P41144); assay: Inhibition of U69,593 antagonistic activity in [35S]GTP-gamma-S, assay against guinea pig Opioid receptor kappa 1; assay type: functional
# Sequence of Kappa-type opioid receptor (Cavia porcellus) (P41144 whole entry): as the sequence (P41144 whole entry) above
# In short: (§2)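 Agonist-stimulated binding was run with varying drug concentrations, 3 h at 25 °C, then filtration and scintillation counting. Nonspecific binding was taken with 10 µM GTPγS. Three experiments were pooled and fit by nonlinear least squares to give Ke.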
# [10] = target: Mu-type opioid receptor (Cavia porcellus) (UniProt P97266); assay: Antagonistic activity against DAMGO and guinea pig caudate Opioid receptor mu 1 in [35S]GTP-gamma-S, assay; assay type: functional; in short: as §2
# Sequence of Mu-type opioid receptor (Cavia porcellus) (P97266 whole entry): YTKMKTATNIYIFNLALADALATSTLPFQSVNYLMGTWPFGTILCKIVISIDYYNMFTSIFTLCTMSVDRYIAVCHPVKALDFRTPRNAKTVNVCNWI
# [11] = target: T2, Delta-type opioid receptor; assay: as §1; assay type: functional
# [12] = target: T1, Kappa-type opioid receptor; assay: Binding affinity towards human cloned Opioid receptor kappa 1 using [3H]U-69593
# [13] = target: T2, Delta-type opioid receptor; assay: Binding affinity towards human cloned Opioid receptor delta 1 using [3H]Cl-DPDPE
# [14] = target: T1, Kappa-type opioid receptor; assay: Antagonistic activity against human cloned Opioid receptor kappa 1 using U69,593 in [35S]GTP-gamma-S, assay; assay type: functional
# Mu-type opioid receptor [15] = target: T3, Mu-type opioid receptor; assay: Binding affinity towards human cloned Opioid receptor mu 1 using [3H]DAMGO
# Mu-type opioid receptor [16] = target: T3, Mu-type opioid receptor
# Mu-type opioid receptor [17] = target: T3, Mu-type opioid receptor; assay: Antagonistic activity against human cloned Opioid receptor mu 1 using DAMGO in [35S]GTP-gamma-S, assay; assay type: functional
compound,measurement,setting,value
N=C(N)Nc1ccc2[nH]c3c(c2c1)C[C@@]1(O)[C@H]2Cc4ccc(O)c5c4[C@@]1(CCN2CC1CC1)[C@H]3O5 [GUANIDINONALTRINDOLE],Kb,[1],0.0398 nM
same,Kb,[2],15.5 nM
same,Ki,[3],70 nM
same,Ki,Mu-type opioid receptor [4],36.9 nM
same,Ki,[5],0.18 nM
same,Kb,Mu-type opioid receptor [6],3.24 nM
same,Delta/kappa,[7],389
same,Mu/kappa ratio,[8],206
CC(C)[C@@H](CN1CC[C@@](C)(c2cccc(O)c2)[C@@H](C)C1)NC(=O)[C@@H]1Cc2ccc(O)cc2CN1,Ke,[9],4.2 nM
same,Ki,[3],> 4900 nM
same,Ki,Mu-type opioid receptor [4],596 nM
same,Ki,[5],9.8 nM
same,Ke,[10],11 nM
CC(C)[C@@H](CN1CC[C@](C)(c2cccc(O)c2)[C@H](C)C1)NC(=O)[C@H]1Cc2ccc(O)cc2CN1,Ke,[9],16.7 nM
same,Ki,[3],144 nM
same,Ki,Mu-type opioid receptor [4],138 nM
same,Ki,[5],17.5 nM
same,Ke,[10],178 nM
Oc1ccc2c3c1O[C@H]1c4[nH]c5c(c4C[C@@]4(O)[C@@H](C2)N(CC2CC2)CC[C@]314)C[C@@]1(O)[C@H]2Cc3ccc(O)c4c3[C@@]1(CCN2CC1CC1)[C@H]5O4,Ke,[11],4.4 nM
CC(C)[C@@H](CN1CC[C@@](C)(c2cccc(O)c2)[C@@H](C)C1)NC(=O)[C@@H](N)Cc1ccc(O)cc1 (stereo in doubt; form 2) [listing 1 of 2 here],Ki,[3],> 5050 nM
same,Ki,Mu-type opioid receptor [4],633 nM
same,Ki,[5],16 nM
CC(C)[C@@H](CN1CC[C@@](C)(c2cccc(O)c2)[C@@H](C)C1)NC[C@H]1Cc2ccc(O)cc2CN1,Ki,[12],1.82 nM
same,Ke,[11],427 nM
same,Ki,[13],83.6 nM
same,Ke,[14],0.14 nM
same,Ke,[9],0.2 nM
same,Ki,[3],> 4900 nM
same,Ki,[5],0.63 nM
same,Ki,Mu-type opioid receptor [15],3.8 nM
same,Ke,[10],12.8 nM
same,Ke,Mu-type opioid receptor [16],14.3 nM
CC(C)[C@@H](CN1CC[C@@](C)(c2cccc(O)c2)[C@@H](C)C1)NC(=O)[C@H]1Cc2ccc(O)cc2CN1 [JDTIC],Ke,[11],79.3 nM
same,Ke,[14],0.01 nM
same,Ke,[9],0.02 nM
same,Ki,[3],301 nM
same,Ki,Mu-type opioid receptor [4],3.73 nM
same,Ke,Mu-type opioid receptor [17],3.41 nM
same,Ke,[10],2.16 nM
CC(C)[C@@H](CN1CC[C@@](C)(c2cccc(O)c2)[C@@H](C)C1)NC(=O)[C@H]1Cc2ccc(O)cc2CN1C,Ki,[12],1.01 nM
same,Ke,[11],120 nM
same,Ki,[13],118 nM
same,Ke,[14],0.1 nM
same,Ke,[9],0.37 nM
same,Ki,[3],616 nM
same,Ki,Mu-type opioid receptor [4],37 nM
same,Ke,Mu-type opioid receptor [17],8.92 nM
same,Ki,[5],0.053 nM
same,Ki,Mu-type opioid receptor [15],8.86 nM
same,Ke,[10],12.7 nM
CC(C)[C@@H](CN1CC[C@@](C)(c2cccc(O)c2)[C@@H](C)C1)NC(=O)[C@H]1Cc2ccccc2CN1,Ki,[12],2.18 nM
same,Ki,[13],1090 nM
same,Ke,[14],2.95 nM
same,Ki,[3],> 4900 nM
same,Ki,Mu-type opioid receptor [4],775 nM
same,Ke,Mu-type opioid receptor [17],8.38 nM
same,Ki,[5],2.1 nM
same,Ki,Mu-type opioid receptor [15],33.1 nM
CC(C)[C@@H](CN1CC[C@@](C)(c2cccc(O)c2)[C@@H](C)C1)NC(=O)[C@@H](N)Cc1ccc(O)cc1 (stereo in doubt; form 1) [listing 1 of 2 here],Ke,[9],44.6 nM
same,Ke,[10],12 nM
CC(=O)N1Cc2cc(O)ccc2C[C@@H]1C(=O)N[C@H](CN1CC[C@@](C)(c2cccc(O)c2)[C@@H](C)C1)C(C)C,Ke,[9],19.6 nM
same,Ki,[3],> 4900 nM
same,Ki,Mu-type opioid receptor [4],764 nM
same,Ki,[5],146 nM
same,Ke,[10],17.4 nM
same,Delta/kappa,[7],> 34 and 15
CC(C)[C@@H](CN1CC[C@@](C)(c2cccc(O)c2)[C@@H](C)C1)NC(=O)[C@H]1Cc2ccc(O)cc2CN1C(=O)CN(C)C,Ki,[12],16.2 nM
same,Ke,[11],299 nM
same,Ki,[13],175 nM
same,Ke,[14],1.1 nM
same,Ke,[9],0.16 nM
same,Ki,[3],> 3400 nM
same,Ki,Mu-type opioid receptor [4],164 nM
same,Ke,Mu-type opioid receptor [17],21.2 nM
same,Ki,[5],15.5 nM
same,Ki,Mu-type opioid receptor [15],13.2 nM
same,Ke,[10],29 nM
CC(C)[C@@H](CN1CC[C@@](C)(c2cccc(O)c2)[C@@H](C)C1)NC(=O)[C@@H](N)Cc1ccc(O)cc1 (stereo in doubt; form 2) [listing 2 of 2 here],Ke,[9],30 nM
same,Ke,[10],16.5 nM
CC(C)[C@@H](CN1CC[C@@](C)(c2cccc(O)c2)[C@@H](C)C1)NC(=O)[C@@H](N)Cc1ccc(O)cc1 (stereo in doubt; form 1) [listing 2 of 2 here],Ki,[3],> 5050 nM
same,Ki,Mu-type opioid receptor [4],208 nM
same,Ki,[5],20.4 nM
